Measured values of several laboratories.
Compare with care: the assays were run in different laboratories.

| SMILES | tested on | assay | test system | setting | endpoint | value |
| --- | --- | --- | --- | --- | --- | --- |
| O=C(/C=C/c1cn(Cc2cn(-c3ccnc4cc(Cl)ccc34)nn2)c2ccccc12)c1ccc(F)cc1 | Plasmodium falciparum | parasite growth, SYBR Green | 3D7 | 5 µM, blood stage | inhibition | 15.8% |
| CCOC(Cn1nc(/C=C/C(=O)N2CCC(OC)CC2)c2cnc(NC)nc21)OCC | FLO-1 | cell growth or viability, resazurin | – | 5 days | EC50 | > 30 µM |
| C=CC(=O)NC1CCN(c2ncc3ncnc(Nc4ccc(Oc5ccc6c(c5)ncn6C)c(C)c4)c3n2)CC1 | MDA-MB-453 | cell growth or viability | – | – | EC50 | 0.0352 µM |
| CNc1ncc2c(/C=C/C(=O)N3CCC(OC)CC3)nn(CC3CCCCC3)c2n1 | FLO-1 | cell growth or viability, resazurin | – | 5 days | EC50 | 7.15 µM |
| COc1cccc(C(=O)/C=C/c2cn(Cc3cn(-c4ccnc5cc(Cl)ccc45)nn3)c3ccccc23)c1 | Plasmodium falciparum | parasite growth, SYBR Green | 3D7 | 5 µM, blood stage | inhibition | 2.88% |
| O=C(NO)c1ccc(CNc2nc3cccc(-c4ccc5c(c4)OCO5)n3n2)cc1 | NCI-H460 | cell growth or viability, SRB | – | – | GI50 | 0.68 µM |
| COC(=O)/C=C/c1nn(CC2CCCC2)c2ncnc(N)c12 | FLO-1 | cell growth or viability, resazurin | – | 5 days | EC50 | > 30 µM |
| Cn1cc2c3c1C(=O)C(NCCc1ccc(O)cc1)=CC3=[N+](C)CC2 | Plasmodium falciparum | parasite growth, SYBR Green | DD2 | blood stage | IC50 | 0.0484 µM |
| O=C(/C=C/c1cn(Cc2cn(-c3ccnc4cc(Cl)ccc34)nn2)c2ccccc12)c1cc(OCc2ccccc2)cc(OCc2ccccc2)c1 | Plasmodium falciparum | parasite growth, SYBR Green | 3D7 | 10 µM, blood stage | inhibition | 49% |
| COCC(=O)N1CCCC(C(=O)NCc2nc(-c3ccccc3)cs2)C1 (racemic) | Plasmodium falciparum | parasite growth, SYBR Green | – | 72 h | EC50 | 0.15 µM |
| O=C1C=C2NCCc3c[nH]c(c32)C1=O | Plasmodium falciparum | parasite growth, SYBR Green | W2 | blood stage | IC50 | 25 µM |
| O=C(/C=C/c1cn(Cc2cn(-c3ccnc4cc(Cl)ccc34)nn2)c2ccccc12)c1cccc([N+](=O)[O-])c1 | Plasmodium falciparum | parasite growth, SYBR Green | 3D7 | 10 µM, blood stage | inhibition | 36% |
| COC1=CC2=[N+](C)CCc3c[nH]c(c32)C1=O | Plasmodium falciparum | parasite growth, SYBR Green | DD2 | blood stage | IC50 | 1.63 µM |
| COc1ccc(C(=O)/C=C/c2cn(Cc3cn(-c4ccnc5cc(Cl)ccc45)nn3)c3ccccc23)cc1OC | Plasmodium falciparum | parasite growth, SYBR Green | 3D7 | 5 µM, blood stage | inhibition | -4% |
| CC1CCN(C(=O)/C=C/c2nn(CC3CCCC3)c3ncnc(N)c23)CC1 | FLO-1 | cell growth or viability, resazurin | – | 5 days | EC50 | > 30 µM |
